We go through two molecules from ChEMBL document CHEMBL4261636, “Design of Y2 Receptor Selective and Proteolytically Stable PYY3-36 Analogues” (J Med Chem, 2018).

For data set [1], the target named is T1, Neuropeptide Y receptor type 1 (Homo sapiens, UniProt P25929).
T1 sequence (P25929 whole entry): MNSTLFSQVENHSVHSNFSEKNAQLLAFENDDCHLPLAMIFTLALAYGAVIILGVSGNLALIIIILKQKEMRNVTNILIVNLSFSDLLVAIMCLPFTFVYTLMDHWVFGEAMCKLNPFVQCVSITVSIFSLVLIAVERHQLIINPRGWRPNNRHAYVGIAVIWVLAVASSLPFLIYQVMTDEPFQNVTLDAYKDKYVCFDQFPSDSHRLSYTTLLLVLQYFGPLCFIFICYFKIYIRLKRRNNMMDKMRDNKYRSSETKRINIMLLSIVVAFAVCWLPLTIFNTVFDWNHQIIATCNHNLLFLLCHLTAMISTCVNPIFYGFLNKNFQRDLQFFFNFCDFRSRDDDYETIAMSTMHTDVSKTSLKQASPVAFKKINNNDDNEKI
Put plainly: Displacement of [125I]-PYY(1 to 36 residues) from human Y1R expressed in BHK-21 cell membranes after 2 hrs by scintillation proximity assay. Background: In a radioligand displacement assay an active substance lowers the binding of a labelled ligand.

The target in data set [2] is T2, Neuropeptide Y receptor type 2 (Homo sapiens, UniProt P49146).
T2 sequence (P49146 whole entry): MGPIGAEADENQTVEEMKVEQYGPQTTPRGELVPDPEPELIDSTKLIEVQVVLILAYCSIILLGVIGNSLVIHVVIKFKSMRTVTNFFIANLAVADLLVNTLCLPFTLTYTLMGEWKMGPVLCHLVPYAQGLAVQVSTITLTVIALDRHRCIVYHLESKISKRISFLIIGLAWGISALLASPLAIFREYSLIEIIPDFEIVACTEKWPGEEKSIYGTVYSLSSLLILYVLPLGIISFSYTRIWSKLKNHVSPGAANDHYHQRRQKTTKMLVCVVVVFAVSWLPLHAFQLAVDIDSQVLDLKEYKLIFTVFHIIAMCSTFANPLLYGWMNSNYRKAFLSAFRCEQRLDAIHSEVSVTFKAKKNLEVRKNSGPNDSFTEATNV
Put plainly: Displacement of [125I]-PYY(1 to 36 residues) from human Y2R expressed in CHO cell membranes after 2 hrs by scintillation proximity assay.

Data set [3] addresses T1, Neuropeptide Y receptor type 1. The data set is described as follows: Activation of human Y1R expressed in HEK293 cells assessed as inhibition of isoproterenol-induced increase in intracellular cAMP levels by calcium 5 dye-based FLIPR assay. Format: functional, cell-based. (Cyclic AMP is a second messenger, typically raised through Gs and lowered through Gi signalling.)

Data set [4] deals with T2, Neuropeptide Y receptor type 2. The data set is described as follows: Activation of human Y2R expressed in HEK293 cells assessed as inhibition of isoproterenol-induced increase in intracellular cAMP levels by calcium 5 dye-based FLIPR assay. Format: functional, cell-based.
A short description of data set [5]: Displacement of [125I]-PYY(1 to 36 residues) from mouse Y1R expressed in HEK293 cell membranes after 2 hrs by scintillation proximity assay.
Data set [6] in a line: Displacement of [125I]-PYY(1 to 36 residues) from mouse Y2R expressed in HEK293 cell membranes after 2 hrs by scintillation proximity assay.
The target of data set [7] is T3, Neuropeptide Y receptor type 5 (Mus musculus, UniProt O70342).
T3 sequence (O70342 whole entry): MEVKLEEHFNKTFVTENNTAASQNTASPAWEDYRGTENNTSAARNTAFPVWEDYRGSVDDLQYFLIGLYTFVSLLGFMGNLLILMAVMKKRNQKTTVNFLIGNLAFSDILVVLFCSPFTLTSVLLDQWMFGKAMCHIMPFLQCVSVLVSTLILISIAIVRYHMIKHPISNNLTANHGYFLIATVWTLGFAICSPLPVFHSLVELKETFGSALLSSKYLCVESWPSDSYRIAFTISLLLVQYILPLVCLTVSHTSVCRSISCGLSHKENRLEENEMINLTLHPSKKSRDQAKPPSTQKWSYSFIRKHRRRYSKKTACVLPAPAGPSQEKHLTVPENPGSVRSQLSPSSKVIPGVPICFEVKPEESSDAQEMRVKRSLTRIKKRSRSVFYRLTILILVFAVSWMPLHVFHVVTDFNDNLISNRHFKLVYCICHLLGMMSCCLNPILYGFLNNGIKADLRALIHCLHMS
Put plainly: Displacement of [125I]-PYY(1 to 36 residues) from mouse Y5R expressed in HEK293 cell membranes after 2 hrs by scintillation proximity assay.

The target of data set [8] is Neuropeptide Y receptor type 4 (Mus musculus, UniProt Q61041). Put plainly: Displacement of [125I]-PP from mouse Y4R expressed in HEK293 cell membranes after 2 hrs by scintillation proximity assay.
Chain of Neuropeptide Y receptor type 4 (Q61041 whole entry, the tested form may be a part): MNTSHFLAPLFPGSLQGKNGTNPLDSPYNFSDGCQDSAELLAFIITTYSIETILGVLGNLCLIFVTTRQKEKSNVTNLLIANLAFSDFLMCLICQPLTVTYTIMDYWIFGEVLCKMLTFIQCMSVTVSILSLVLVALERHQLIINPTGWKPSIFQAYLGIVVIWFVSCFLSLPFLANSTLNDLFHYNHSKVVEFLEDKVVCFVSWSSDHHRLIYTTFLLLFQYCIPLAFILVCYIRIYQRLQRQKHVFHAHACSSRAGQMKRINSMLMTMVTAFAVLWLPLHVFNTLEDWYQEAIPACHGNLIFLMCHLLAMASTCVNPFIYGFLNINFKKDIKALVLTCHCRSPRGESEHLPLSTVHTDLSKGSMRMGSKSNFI
Data set [9] addresses Dipeptidyl peptidase 4 (Sus scrofa, UniProt P22411). The data set is described as follows: Drug metabolism in minipig plasma assessed as DDP-4-meditaed GLP1(9 to 37 residues) formation by measuring half life at 1 uM by LC-MS analysis. Format: ADME. The following applies: pig. In short, it runs like this:
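Heparinized mini-pig plasma diluted 4:1 with 0.1 M PBS pH 7.4, pre-warmed 30 min at 37°C with peptide, then combined (1 uM final) and kept at 37°C. Aliquots taken at 5–300 min were quenched in 3 volumes methanol with internal standard, centrifuged and water-diluted. Analysed by ESI+ QTOF LC-MS against 20–2000 nM plasma calibrators, with %-remaining normalised to the 15 min sample; n = 3.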

Chain of Dipeptidyl peptidase 4 (P22411 whole entry, the tested form may be a part): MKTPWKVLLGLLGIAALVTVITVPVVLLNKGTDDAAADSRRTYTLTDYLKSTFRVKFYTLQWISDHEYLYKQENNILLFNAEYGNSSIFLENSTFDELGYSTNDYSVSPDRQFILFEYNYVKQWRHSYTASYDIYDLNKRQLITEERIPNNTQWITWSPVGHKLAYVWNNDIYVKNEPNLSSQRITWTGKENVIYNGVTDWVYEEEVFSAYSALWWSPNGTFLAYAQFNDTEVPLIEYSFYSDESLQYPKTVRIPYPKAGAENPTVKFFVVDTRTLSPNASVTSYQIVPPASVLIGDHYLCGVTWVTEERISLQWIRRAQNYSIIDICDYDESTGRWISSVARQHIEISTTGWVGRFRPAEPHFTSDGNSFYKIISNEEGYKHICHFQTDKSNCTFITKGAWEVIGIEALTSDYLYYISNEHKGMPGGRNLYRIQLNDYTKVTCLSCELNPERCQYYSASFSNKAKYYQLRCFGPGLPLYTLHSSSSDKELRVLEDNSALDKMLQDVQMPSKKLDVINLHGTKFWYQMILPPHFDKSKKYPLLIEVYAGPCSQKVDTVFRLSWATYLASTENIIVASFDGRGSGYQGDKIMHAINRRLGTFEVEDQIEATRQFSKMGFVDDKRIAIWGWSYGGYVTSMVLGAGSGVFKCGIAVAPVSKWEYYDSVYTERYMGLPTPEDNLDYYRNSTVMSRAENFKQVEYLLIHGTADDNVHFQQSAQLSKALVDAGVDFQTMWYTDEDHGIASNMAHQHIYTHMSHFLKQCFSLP

In general, Ki refers to a dissociation constant, usually derived from enzyme kinetics or from competition with a known ligand. A higher Ki goes with weaker binding. What is called IC50 is the concentration needed to halve the response being measured. A lower IC50 goes with greater potency. The pIC50 is −log10 of the IC50, conventionally taken in molar units. A high value points to a low IC50. For `CC[C@H](C)[C@H](NC(=O)[C@H](Cc1ccc(O)cc1)NC(=O)[C@H](CCCNC(=N)N)NC(=O)[C@H](CCCNC(=N)N)NC(=O)[C@H](CC(C)C)NC(=O)[C@H](CC(=O)O)NC(=O)[C@H](C)NC(=O)[C@H](C)NC(=O)[C@H](Cc1ccc(O)cc1)NC(=O)[C@H](CCC(N)=O)NC(=O)[C@H](C)NC(=O)[C@H](CCSC)NC(=O)[C@H](CCC(N)=O)NC(=O)[C@H](CCC(=O)O)NC(=O)[C@@H]1CCCN1C(=O)[C@@H](NC(=O)[C@H](C)NC(=O)[C@H](CC(N)=O)NC(=O)[C@H](CC(=O)O)NC(=O)CNC(=O)[C@@H]1CCCN1C(=O)[C@H](Cc1ccc(O)cc1)NC(=O)[C@@H](NC(=O)[C@@H]1CCCN1C(=O)[C@H](CCC(=O)O)NC(=O)[C@H](CC(C)C)NC(=O)[C@@H]1CCCN1C(=O)[C@H](C)N)C(C)C)[C@@H](C)O)C(=O)N[C@@H](CC(N)=O)C(=O)N[C@@H](CCSC)C(=O)N[C@@H](CC(C)C)C(=O)N[C@H](C(=O)N[C@@H](CCCNC(=N)N)C(=O)N1CCC[C@H]1C(=O)N[C@@H](CCCNC(=N)N)C(=O)N[C@@H](Cc1ccc(O)cc1)C(=O)O)[C@@H](C)O`, the Ki came to 50 nM in data set [1] and 5000 nM in [2]. Moreover, the EC50 in data set [3] (read-out: EC50) is above 30 nM; in [3] (read-out: pEC50 (converted)), above 31.6 nM; in data set [4] (read-out: EC50) it was above 30 nM; in [4] (read-out: pEC50 (converted)) it was above 31.6 nM; in data set [7] it was 2.5 nM; in data set [8], 0.1 nM. In addition, the IC50 in data set [5] is 10 nM; in [6], above 1000 nM. Moreover, the pIC50 was 8 in data set [5] and below 6 in data set [6].
As for `CC[C@H](C)[C@H](NC(=O)[C@H](Cc1ccccc1)NC(=O)[C@H](CCC(=O)O)NC(=O)[C@H](CCCCN)NC(=O)[C@H](C)NC(=O)[C@H](C)NC(=O)[C@H](CCC(N)=O)NC(=O)CNC(=O)[C@H](CCC(=O)O)NC(=O)[C@H](CC(C)C)NC(=O)[C@H](Cc1ccc(O)cc1)NC(=O)[C@H](CO)NC(=O)[C@H](CO)NC(=O)[C@@H](NC(=O)[C@H](CC(=O)O)NC(=O)[C@H](CO)NC(=O)[C@@H](NC(=O)[C@H](Cc1ccccc1)NC(=O)[C@@H](NC(=O)CNC(=O)[C@H](CCC(=O)O)NC(=O)[C@H](C)NC(=O)[C@@H](N)Cc1c[nH]cn1)[C@@H](C)O)[C@@H](C)O)C(C)C)C(=O)N[C@@H](C)C(=O)N[C@@H](Cc1c[nH]c2ccccc12)C(=O)N[C@@H](CC(C)C)C(=O)N[C@H](C(=O)N[C@@H](CCCCN)C(=O)NCC(=O)N[C@@H](CCCN=C(N)N)C(=O)NCC(=O)O)C(C)C`, the t1/2 in data set [9] turned out to be 46 min.
